Published values of several laboratories.
Protocols differ between the studies behind these lines.
Target: Casein kinase I isoform epsilon (CSNK1E, Homo sapiens, UniProt P49674)

Compound | read-out | method | concentration | remaining binding [%]
O=C(c1ccc(Nc2ncc(Cl)c(-c3ccc(Cl)s3)n2)cc1)N1CCC(N2CCCC2)CC1 | binding | competition with immobilised ligand | 1 µM | 100
C[C@@H](c1ccc(-n2cnc3c(N)ncnc32)cc1)N1CCc2nn(C)c(Cc3ccccc3)c2C1=O | binding | competition with immobilised ligand | 0.1 µM | 83
Cc1nc(N2CC[C@@H](O)C2)ncc1-c1cc(C(F)(F)F)cc2[nH]ncc12 | binding | competition with immobilised ligand | 1 µM | 79
C[C@H]1CCN(c2nccc(-c3cnn4ncccc34)n2)C1 | binding | – | 1 µM | 49
O=c1nc(-c2ccccn2)sc2ccccc12 | binding | competition with immobilised ligand | 1 µM | 88
CCN1CCN(Cc2ccc(C(=O)Nc3ccc(C)c(Oc4ccc5c(c4)CC(=O)N5)c3)cc2C(F)(F)F)CC1 | binding | competition with immobilised ligand | 1 µM | 100
O=C(NCCCN1CCOCC1)c1ccc(Nc2ncc(Cl)c(-c3ccc(Cl)s3)n2)cc1 | binding | competition with immobilised ligand | 1 µM | 100
O=C(Nc1c[nH]nc1C(=O)NC1CCNCC1)c1cc(F)cc(F)c1 | binding | competition with immobilised ligand | 1 µM | 73
O=C(NCc1ncc(C(F)(F)F)cc1Cl)c1ccc2c(c1)C1(CCS(=O)(=O)CC1)[C@H](C1CC1)N2S(=O)(=O)c1ccc(F)cc1 | cell-free assay | competition with immobilised ligand | 1 µM | 100
c1cnn2ncc(-c3ccnc(N4CCC45COC5)n3)c2c1 | binding | – | 1 µM | 53
Cc1cnc(Nc2ccc(C(=O)N3CCC(N4CCCC4)CC3)cc2)nc1-c1cc2ccccc2s1 | binding | competition with immobilised ligand | 1 µM | 100
CC(=O)C1=C(C)N(c2cccc(C(F)(F)F)c2)C(=O)N[C@@H]1c1ccc(C#N)nc1 | cell-free assay | competition with immobilised ligand | 1 µM | 100
CC1CCCN1c1nccc(-c2cnn3ncccc23)n1 (stereo not shown) | binding | – | 1 µM | 100
Cc1cc(NC(=O)c2cccc(S(F)(F)(F)(F)F)c2)cc(-n2ccn3nc(-c4cccnc4)cc23)c1 | cell-free assay | competition with immobilised ligand | 1 µM | 75.7
N[C@H]1CCN(c2nccc(-c3cnn4ncccc34)n2)C1 | binding | – | 1 µM | 47
C[C@@H]1CN(c2cc(-c3n[nH]c4ccc(OC5(C)CC5)cc34)ncn2)C[C@H](C)O1 | cell-free assay | competition with immobilised ligand | 0.1 µM | 100
C=CC(=O)N1CCC(C(=O)NCC(=O)N2CCN(c3nc(-c4cnc(N)nc4C(F)F)nc(N4CCOCC4)n3)CC2)CC1 | binding | competition with immobilised ligand | 1 µM | 87
Cc1cnn2ncc(-c3ccnc(N(C)C)n3)c2c1 | binding | – | 1 µM | 60
O=C1NC(c2ccccn2)Sc2ccccc21 (stereo not shown) | cell-free assay | competition with immobilised ligand | 1 µM | 98
FC(F)(F)Oc1cccc(-c2cnc3ccc(-c4ccncc4)nn23)c1 | cell-free assay | competition with immobilised ligand | 5 µM | 12
CN(CCCC(F)(F)F)c1nccc(-c2cnn3ncccc23)n1 | binding | – | 1 µM | 100
CNC(=O)[C@@H]1CC[C@@H](n2c(-c3ccc4cnccc4c3)nc3ccc(C(=O)NCc4cccc(C(N)=O)c4)cc32)C1 | binding | competition with immobilised ligand | 1 µM | 100
